Results reported in ChEMBL document CHEMBL4049407, “Positional Scanning Identifies the Molecular Determinants of a High Affinity Multi-Leucine Inhibitor for Furin and PACE4” (J Med Chem, 2017).
Activity calls are given as the source filed them. No rule for the calls is given here. Peptide text beside a SMILES is read from it. * marks the point of attachment. NH(4-amidinobenzyl) = N=C(N)c1ccc(CN*)cc1

Legend:
Homo sapiens = species on record: Homo sapiens; assay: Selectivity index, ratio of Ki for recombinant human furin expressed in drosophila S2 cells to Ki for recombinant human PACE4 expressed in drosophila S2 cells; assay type: cell-based
Procedure, shortened: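 Ratio Ki(furin)/Ki(PACE4). […] PACE4 buffer was BisTris pH 6.5; furin buffer was HEPES pH 7.5, or BisTris pH 6.5 for His peptides. Ki fitted by Morrison equation from three independent experiments.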

Furin = Furin (Homo sapiens, UniProt P09958); assay: Inhibition of recombinant human furin expressed in drosophila S2 cells using pyrGlu-Arg-Thr-Lys-Arg-7-amido-4-methylcoumarin as substrate after 60 mins by spectrofluorometry method; assay type: cell-based
Chain of Furin (P09958 whole entry): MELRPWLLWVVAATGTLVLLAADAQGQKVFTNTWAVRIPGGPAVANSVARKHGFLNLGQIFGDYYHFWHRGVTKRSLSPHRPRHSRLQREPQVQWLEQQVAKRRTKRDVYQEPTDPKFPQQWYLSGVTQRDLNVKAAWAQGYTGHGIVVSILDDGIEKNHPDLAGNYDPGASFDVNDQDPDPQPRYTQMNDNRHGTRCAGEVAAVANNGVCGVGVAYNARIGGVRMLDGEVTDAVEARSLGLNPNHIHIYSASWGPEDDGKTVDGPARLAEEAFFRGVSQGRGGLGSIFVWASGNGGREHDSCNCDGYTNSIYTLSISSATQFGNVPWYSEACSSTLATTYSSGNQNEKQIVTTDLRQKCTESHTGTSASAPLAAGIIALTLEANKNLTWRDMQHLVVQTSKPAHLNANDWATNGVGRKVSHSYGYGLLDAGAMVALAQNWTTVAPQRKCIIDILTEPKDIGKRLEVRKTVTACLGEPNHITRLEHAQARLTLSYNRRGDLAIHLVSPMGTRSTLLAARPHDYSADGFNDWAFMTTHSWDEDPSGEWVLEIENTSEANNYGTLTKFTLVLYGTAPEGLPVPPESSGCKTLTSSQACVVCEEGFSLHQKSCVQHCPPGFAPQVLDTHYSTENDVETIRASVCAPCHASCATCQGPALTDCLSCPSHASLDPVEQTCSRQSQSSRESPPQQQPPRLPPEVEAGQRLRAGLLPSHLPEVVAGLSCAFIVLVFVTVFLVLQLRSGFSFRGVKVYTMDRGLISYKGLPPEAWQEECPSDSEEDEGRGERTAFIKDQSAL
Procedure, shortened: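 Human recombinant purified furin at 2 units/100 µL (0.54 nM), in 100 mM HEPES pH 7.5, 1 mM CaCl2, 1 mM β-mercaptoethanol, 1.8 mg/mL BSA. His-containing peptides run instead in 20 mM BisTris pH 6.5 with the same additives. Substrate 100 µM, KM 5.04 µM. Inhibitor 1 nM to 10 µM; 60 min at 37°C. Fluorescence ex 370 / em 460 nm. Ki by Morrison equation; triplicate experiments, mean ± SD.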

[1] = target: T1, Proprotein convertase subtilisin/kexin type 6 (Homo sapiens, UniProt P29122); assay: Inhibition of recombinant human PACE4 expressed in drosophila S2 cells using pyrGlu-Arg-Thr-Lys-Arg-7-amido-4-methylcoumarin as substrate after 60 mins by spectrofluorometry method; assay type: cell-based
T1 sequence (P29122 whole entry): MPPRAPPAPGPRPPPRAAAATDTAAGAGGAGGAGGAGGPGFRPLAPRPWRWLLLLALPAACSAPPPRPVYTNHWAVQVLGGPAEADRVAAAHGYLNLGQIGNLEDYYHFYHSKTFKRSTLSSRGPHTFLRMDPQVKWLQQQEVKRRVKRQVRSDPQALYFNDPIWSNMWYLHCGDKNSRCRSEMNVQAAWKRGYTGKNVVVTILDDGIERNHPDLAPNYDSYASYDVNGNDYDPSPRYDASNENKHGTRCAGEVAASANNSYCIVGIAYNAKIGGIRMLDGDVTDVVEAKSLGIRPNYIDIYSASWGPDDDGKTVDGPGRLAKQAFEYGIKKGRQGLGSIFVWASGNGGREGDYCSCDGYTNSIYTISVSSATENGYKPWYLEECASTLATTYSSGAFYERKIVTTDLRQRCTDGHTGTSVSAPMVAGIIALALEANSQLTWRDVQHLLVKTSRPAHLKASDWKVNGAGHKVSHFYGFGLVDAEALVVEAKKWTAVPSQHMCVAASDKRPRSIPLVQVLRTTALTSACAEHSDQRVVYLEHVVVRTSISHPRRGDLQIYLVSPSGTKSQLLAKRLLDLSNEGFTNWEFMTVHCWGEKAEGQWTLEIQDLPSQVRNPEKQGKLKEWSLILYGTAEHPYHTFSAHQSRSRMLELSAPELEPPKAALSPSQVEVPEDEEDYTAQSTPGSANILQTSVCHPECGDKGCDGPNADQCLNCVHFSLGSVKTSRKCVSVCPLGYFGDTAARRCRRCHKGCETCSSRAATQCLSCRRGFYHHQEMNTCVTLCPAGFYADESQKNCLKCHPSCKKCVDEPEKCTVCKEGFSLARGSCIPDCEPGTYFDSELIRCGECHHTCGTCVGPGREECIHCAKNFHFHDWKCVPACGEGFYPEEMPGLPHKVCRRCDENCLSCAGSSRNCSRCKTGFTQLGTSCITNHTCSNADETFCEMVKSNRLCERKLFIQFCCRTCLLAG
Procedure, shortened: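 Human recombinant purified PACE4 at 2 units/100 µL (20.18 nM), in 20 mM BisTris pH 6.5, 1 mM CaCl2, 1.8 mg/mL BSA. Substrate 100 µM, KM 4.035 µM. Inhibitor 1 nM to 10 µM; 60 min at 37°C. Fluorescence ex 370 / em 460 nm. Ki by Morrison tight-binding equation; three independent experiments, mean ± SD.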

DU-145 = assay: Antiproliferative activity against human DU145 cells assessed as reduction in metabolic activity at 25 to 100 uM after 72 hrs by MTT assay; assay type: functional, cell-based
Procedure, shortened: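 First-pass MTT screen of each library peptide on DU145 cells (RPMI 1640, 5% FBS, 1500 cells/well, poly-L-lysine plates). Peptides added 24 h after seeding at 25, 50 and 100 µM in fresh serum medium for 72 h. MTT 1 mg/mL for 4 h; 2-propanol HCl solubilisation. Activity normalised to water vehicle. Mean ± SEM of at least two independent experiments.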

| Compound | Ratio Ki (Homo sapiens) | Ki (Furin) | Ki [1] | Activity (DU-145) |
| --- | --- | --- | --- | --- |
| CC(=O)N[C@@H](CC(C)C)C(=O)N[C@@H](Cc1cnc[nH]1)C(=O)N[C@@H](CC(C)C)C(=O)N[C@@H](CC(C)C)C(=O)N[C@@H](CCCNC(=N)N)C(=O)N[C@H](C(=O)N[C@@H](CCCCN)C(=O)NCc1ccc(C(=N)N)cc1)C(C)C (Ac-LHLLRVK-{NH(4-amidinobenzyl)}) | 1.6 | 4.7 nM | 3 nM | inactive |
| CC(=O)N[C@@H](CC(C)C)C(=O)N[C@@H](CCC(N)=O)C(=O)N[C@@H](CC(C)C)C(=O)N[C@@H](CC(C)C)C(=O)N[C@@H](CCCNC(=N)N)C(=O)N[C@H](C(=O)N[C@@H](CCCCN)C(=O)NCc1ccc(C(=N)N)cc1)C(C)C (Ac-LQLLRVK-{NH(4-amidinobenzyl)}) | 0.8 | 2.3 nM | 3 nM | inactive |
| CC(=O)N[C@@H](CC(C)C)C(=O)N[C@@H](CC(C)C)C(=O)N[C@@H](CCCNC(=N)N)C(=O)N[C@@H](CC(C)C)C(=O)N[C@@H](CCCNC(=N)N)C(=O)N[C@H](C(=O)N[C@@H](CCCCN)C(=O)NCc1ccc(C(=N)N)cc1)C(C)C (Ac-LLRLRVK-{NH(4-amidinobenzyl)}) | 0.6 | 0.5 nM | 0.9 nM | inactive |
| CC(=O)N[C@@H](CC(C)C)C(=O)N[C@@H](CC(C)C)C(=O)N[C@@H](CC(=O)O)C(=O)N[C@@H](CC(C)C)C(=O)N[C@@H](CCCNC(=N)N)C(=O)N[C@H](C(=O)N[C@@H](CCCCN)C(=O)NCc1ccc(C(=N)N)cc1)C(C)C (Ac-LLDLRVK-{NH(4-amidinobenzyl)}) | 1 | 140 nM | 140 nM | inactive |
| CSCC[C@H](NC(=O)[C@H](CC(C)C)NC(=O)[C@H](CC(C)C)NC(C)=O)C(=O)N[C@@H](CC(C)C)C(=O)N[C@@H](CCCNC(=N)N)C(=O)N[C@H](C(=O)N[C@@H](CCCCN)C(=O)NCc1ccc(C(=N)N)cc1)C(C)C (Ac-LLMLRVK-{NH(4-amidinobenzyl)}) | 0.6 | 18 nM | 28 nM | inactive |
| CC(=O)N[C@@H](CC(C)C)C(=O)N[C@@H](CC(C)C)C(=O)N[C@@H](CC(C)C)C(=O)N[C@@H](CCC(=O)O)C(=O)N[C@@H](CCCNC(=N)N)C(=O)N[C@H](C(=O)N[C@@H](CCCCN)C(=O)NCc1ccc(C(=N)N)cc1)C(C)C (Ac-LLLERVK-{NH(4-amidinobenzyl)}) | 0.8 | 38 nM | 46 nM | inactive |
| CC(=O)N[C@@H](CC(C)C)C(=O)N[C@@H](CC(C)C)C(=O)N[C@H](C(=O)N[C@@H](CC(C)C)C(=O)N[C@@H](CCCNC(=N)N)C(=O)N[C@H](C(=O)N[C@@H](CCCCN)C(=O)NCc1ccc(C(=N)N)cc1)C(C)C)C(C)C (Ac-LLVLRVK-{NH(4-amidinobenzyl)}) | 0.8 | 3 nM | 4 nM | inactive |
| CC(=O)N[C@@H](CC(C)C)C(=O)N[C@@H](CC(C)C)C(=O)NCC(=O)N[C@@H](CC(C)C)C(=O)N[C@@H](CCCNC(=N)N)C(=O)N[C@H](C(=O)N[C@@H](CCCCN)C(=O)NCc1ccc(C(=N)N)cc1)C(C)C (Ac-LLGLRVK-{NH(4-amidinobenzyl)}) | 0.8 | 16.7 nM | 21 nM | inactive |
| CC(=O)N[C@@H](CC(C)C)C(=O)N[C@@H](CO)C(=O)N[C@@H](CC(C)C)C(=O)N[C@@H](CC(C)C)C(=O)N[C@@H](CCCNC(=N)N)C(=O)N[C@H](C(=O)N[C@@H](CCCCN)C(=O)NCc1ccc(C(=N)N)cc1)C(C)C (Ac-LSLLRVK-{NH(4-amidinobenzyl)}) | 1.3 | 2.6 nM | 2 nM | inactive |
| CC(=O)N[C@@H](CCCNC(=N)N)C(=O)N[C@@H](CC(C)C)C(=O)N[C@@H](CC(C)C)C(=O)N[C@@H](CC(C)C)C(=O)N[C@@H](CCCNC(=N)N)C(=O)N[C@H](C(=O)N[C@@H](CCCCN)C(=O)NCc1ccc(C(=N)N)cc1)C(C)C (Ac-RLLLRVK-{NH(4-amidinobenzyl)}) | 1.8 | 1.1 nM | 0.6 nM | inactive |
| CC(=O)N[C@@H](CC(C)C)C(=O)N[C@@H](CCCNC(=N)N)C(=O)N[C@@H](CC(C)C)C(=O)N[C@@H](CC(C)C)C(=O)N[C@@H](CCCNC(=N)N)C(=O)N[C@H](C(=O)N[C@@H](CCCCN)C(=O)NCc1ccc(C(=N)N)cc1)C(C)C (Ac-LRLLRVK-{NH(4-amidinobenzyl)}) | 1.3 | 0.5 nM | 0.4 nM | inactive |
| CC(=O)N[C@@H](CC(C)C)C(=O)N[C@@H](CC(C)C)C(=O)N[C@@H](Cc1c[nH]c2ccccc12)C(=O)N[C@@H](CC(C)C)C(=O)N[C@@H](CCCNC(=N)N)C(=O)N[C@H](C(=O)N[C@@H](CCCCN)C(=O)NCc1ccc(C(=N)N)cc1)C(C)C (Ac-LLWLRVK-{NH(4-amidinobenzyl)}) | 0.8 | 36 nM | 44 nM | inactive |
| CC(=O)N[C@@H](CC(C)C)C(=O)N[C@@H](CC(C)C)C(=O)N[C@@H](CCCCN)C(=O)N[C@@H](CC(C)C)C(=O)N[C@@H](CCCNC(=N)N)C(=O)N[C@H](C(=O)N[C@@H](CCCCN)C(=O)NCc1ccc(C(=N)N)cc1)C(C)C (Ac-LLKLRVK-{NH(4-amidinobenzyl)}) | 1.8 | 4 nM | 2.2 nM | inactive |
| CC(=O)N[C@@H](CC(C)C)C(=O)N[C@@H](CC(C)C)C(=O)N[C@@H](CC(C)C)C(=O)NCC(=O)N[C@@H](CCCNC(=N)N)C(=O)N[C@H](C(=O)N[C@@H](CCCCN)C(=O)NCc1ccc(C(=N)N)cc1)C(C)C (Ac-LLLGRVK-{NH(4-amidinobenzyl)}) | 0.7 | 12 nM | 18 nM | inactive |
| CC(=O)NCC(=O)N[C@@H](CC(C)C)C(=O)N[C@@H](CC(C)C)C(=O)N[C@@H](CC(C)C)C(=O)N[C@@H](CCCNC(=N)N)C(=O)N[C@H](C(=O)N[C@@H](CCCCN)C(=O)NCc1ccc(C(=N)N)cc1)C(C)C (Ac-GLLLRVK-{NH(4-amidinobenzyl)}) | 1 | 3 nM | 3 nM | inactive |
| CC(=O)N[C@@H](CC(C)C)C(=O)N[C@@H](CC(C)C)C(=O)N[C@@H](CC(N)=O)C(=O)N[C@@H](CC(C)C)C(=O)N[C@@H](CCCNC(=N)N)C(=O)N[C@H](C(=O)N[C@@H](CCCCN)C(=O)NCc1ccc(C(=N)N)cc1)C(C)C (Ac-LLNLRVK-{NH(4-amidinobenzyl)}) | 0.7 | 13 nM | 18 nM | inactive |
| CC(=O)N[C@@H](CC(C)C)C(=O)N[C@@H](CC(=O)O)C(=O)N[C@@H](CC(C)C)C(=O)N[C@@H](CC(C)C)C(=O)N[C@@H](CCCNC(=N)N)C(=O)N[C@H](C(=O)N[C@@H](CCCCN)C(=O)NCc1ccc(C(=N)N)cc1)C(C)C (Ac-LDLLRVK-{NH(4-amidinobenzyl)}) | 0.6 | 50 nM | 80 nM | inactive |
| CC(=O)N[C@@H](CC(C)C)C(=O)N[C@@H](CC(C)C)C(=O)N[C@@H](CC(C)C)C(=O)N[C@@H](Cc1cnc[nH]1)C(=O)N[C@@H](CCCNC(=N)N)C(=O)N[C@H](C(=O)N[C@@H](CCCCN)C(=O)NCc1ccc(C(=N)N)cc1)C(C)C (Ac-LLLHRVK-{NH(4-amidinobenzyl)}) | 2.3 | 0.9 nM | 0.4 nM | inactive |
